High-throughput results deposited in PubChem BioAssay by Broad Institute.
Sampled rows, rich in hits. Any-hit rate of the full collection: about 3.5%.
PGC1a acetyl inh = inhibitors of PGC1a acetylation signal, primary screen, cell-based, U2OS, AlphaScreen, inhibitor mode; AlphaScreen anti-acetyl-lysine; with virally co-expressed GCN5 acetyltransferase; inhibition, % at 15.6 µM; 350,000 compounds, 0.17% hits; AID 651687, 2012;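 active = every replicate shows inhibition of at least 40%; inconclusive = mean inhibition at least 40% but some replicate below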
rRNA inh HTS = reduced GFP signal of wild-type E. coli, primary screen, bacterial rRNA inhibitor project, GFP/RFP fluorescence, OD600, single point; 350,000 compounds, 1.6% hits; AID 720706, 2013; GFP signal change (wild-type ribosome), % (no concentration beside the values); E. coli WT GFP vs humanized-ribosome RFP mutants, 24 h; active compounds read low; DMSO median 0, no signal -100;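 active = significant combined selectivity score with lowered wild-type GFP, culture density cut under 30%, mutant RFP and density less affected; inactive = any of these conditions unmet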
FN deposit inh = inhibitors of fibronectin matrix deposition, primary screen, AH1F cells, Alexa488-fibronectin fluorescence, plate reader; AH1F fibroblasts, overnight; inhibition, % at 12.6 µM; 350,000 compounds, 0.086% hits;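 active = mean inhibition across replicates of 30% or more, regardless of how many single replicates reach that level; inconclusive = mean under 30% yet at least half of replicates reach 30%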
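Assay system: AH1F fibroblasts / Quantity: 10000 cells per well / Medium: DMEM plus 2% serum, read in PBS / Reagent: labelled fibronectin 24 nM / Dosing: single dose, pinned / Times: 1 h cell attachment, overnight exposure to compound and label / Signal: fluorescence, ex 485 nm, em 525 nm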
DENV2 CPE rescue = inhibitors of DENV2 cytopathic effect, primary screen, cell-based, plate reader, single concentration | 350,000 compounds, 1.7% hits | DENV2-infected cells, cytopathic effect rescue | CPE inhibition, % at 9.99 µM; in the data active = CPE inhibition above about 20%, passing the limit was not always enough; inconclusive = no clear call, values can overlap the other calls; tested in BHK-21 cells
Env fusion inh = inhibitors of HIV-1 Env-driven cell-cell fusion, primary screen, HeLa-JRFL effector, CEM21 target cells, luciferase | inhibition, % at 12.3 µM | 360,000 compounds, 1.1% hits | AID 651610, 2012;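 active = mean replicate inhibition score of at least 50 and every replicate individually at or above 50; inconclusive = only one of the two criteria met; inactive = mean below 50 and not all replicates reaching 50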
PglD DTNB = C. jejuni PglD acetyltransferase inhibitors, primary screen, biochemical, DTNB colorimetric, single point | UDP-N-acetylbacillosamine N-acetyltransferase PglD (Campylobacter jejuni) | purified PglD enzyme, DTNB colorimetric CoA detection | inhibition, % at 12.5 µM | 360,000 compounds, 0.098% hits; in the data active = inhibition above about 16%, passing the limit was not always enough; inconclusive = no clear call, values can overlap the other calls
Of the large screens only hits and unclear results are named; the others gave an inactive call; ! = repeats disagree; [ ] = remark or other dose.

CC[C@]12C(=O)N(C)C[C@H]([C@@H]3C(=O)N(Cc4ccccc4)C(=O)[C@@H]31)N2C(=O)c1ccc(C(C)(C)C)cc1	Env fusion inh 58
C[C@@H]1CN([C@@H](C)CO)C(=O)c2cc(NC(=O)CCCN(C)C)ccc2O[C@@H]1CN(C)Cc1ccccc1	DENV2 CPE rescue 30 (no result: FN deposit inh)
C=CCNC(=S)N(C)[C@H]1C[C@H]2c3cc(-c4ccccc4C)ccc3CCN2C[C@H]1[C@H](C)O	rRNA inh HTS -30 (no result: PGC1a acetyl inh, PglD DTNB)
C/[N+]([O-])=C/c1c(OCc2ccccc2)ccc2ccccc12	rRNA inh HTS -36
CCCN(C)C[C@@H]1Oc2cc(C3=CCCCC3)ccc2S(=O)(=O)N([C@H](C)CO)C[C@@H]1C	none (no result: FN deposit inh)
N#C[C@H]1[C@H](c2ccc(-c3cccc(F)c3)cc2)[C@H](CO)N1c1nc(-c2ccccc2)cs1	none
COC(=O)c1c(-c2ccc(SC)cc2)sc2ccccc12	DENV2 CPE rescue 74
O=C(OC(C(=O)NCc1ccccc1)c1cccs1)c1ccccc1 (stereo not drawn)	none (no result: rRNA inh HTS, FN deposit inh)
C[C@H]1CCCCO[C@H](CN(C)C(=O)NC2CCCCC2)[C@@H](C)CN([C@@H](C)CO)C(=O)c2cc(NC(=O)Nc3ccccc3)ccc2O1	DENV2 CPE rescue 26.9, Env fusion inh 56.1[16.7 µM]
CSc1ccc(C(=O)NCC2CCN(C(=O)C(=O)c3cc4ccccc4o3)CC2)cc1	rRNA inh HTS -14 (no result: PGC1a acetyl inh, PglD DTNB)
C[C@@H]1CN([C@@H](C)CO)C(=O)c2cccc(NS(=O)(=O)c3ccccc3)c2O[C@@H]1CN(C)Cc1ccc(Cl)c(Cl)c1	Env fusion inh 73[16.7 µM] (no result: FN deposit inh)
CCCC(=O)Nc1ccc2c(c1)C(=O)N(C)C[C@H](OC)[C@H](C)CN(C(=O)CC)[C@@H](C)CO2	none (no result: DENV2 CPE rescue, Env fusion inh, PglD DTNB)
CC1CCCC(C)N1C(=O)CSc1nnc(COc2cccc3cccnc23)o1 (stereo not drawn)	none (no result: DENV2 CPE rescue, PglD DTNB)
CC(=O)Nc1ccc2c(c1)C(=O)N(C)[C@H]1CC[C@@H](CC(=O)NCc3ccc(F)cc3)O[C@@H]1CO2	none
CC(C)NC(=O)Nc1cccc2c1O[C@H](CN(C)C(=O)Nc1ccc(F)cc1)[C@H](C)CN([C@@H](C)CO)C2=O	none (no result: FN deposit inh, Env fusion inh)
Cc1ccc(S(=O)(=O)N(C)C[C@H]2Oc3ccc(NC(=O)Nc4ccc(C(F)(F)F)cc4)cc3CC(=O)N([C@H](C)CO)C[C@@H]2C)cc1	none
O=C(/C=C/c1ccc(O)c(O)c1)c1ccccc1O	rRNA inh HTS -32
Cc1ccc(NC2=C/C(=N/S(=O)(=O)c3cccs3)c3ccccc3C2=O)cc1	Env fusion inh 74 (no result: PGC1a acetyl inh, rRNA inh HTS, PglD DTNB)
O=C(NCC1CCN(C(=O)C(=O)c2cc3ccccc3o2)CC1)c1ccc2c(c1)OCCCO2	rRNA inh HTS -17 (no result: PGC1a acetyl inh, PglD DTNB)
COCCNC(=O)C[C@@H]1C[C@@H]2c3cc(NC(=O)Nc4ccc(OC)cc4)ccc3O[C@@H]2[C@H](CO)O1	none
CCOC(=O)c1c(NC(=O)CN2CCCCC2)sc2c1CCN(C(=O)OCC)C2	rRNA inh HTS -38 (no result: PGC1a acetyl inh, FN deposit inh, Env fusion inh, PglD DTNB)
O=C(Nc1cc([N+](=O)[O-])ccc1O)c1ccc2c(c1)C(=O)N(Cc1ccco1)C2=O	DENV2 CPE rescue 26 (no result: PGC1a acetyl inh)
CCC(=O)N(CCC(c1ccco1)C(C)C)Cc1ccccc1 (stereo not drawn)	rRNA inh HTS -39
O=c1[nH]c(/C=C/c2ccccc2Cl)c([N+](=O)[O-])c(=O)[nH]1	none
COc1cc(-c2nc3n(n2)C(c2ccc(F)cc2)C2=C(CCCC2=O)N3)cc(OC)c1OC (stereo not drawn)	rRNA inh HTS -27 (no result: DENV2 CPE rescue)
COc1cccc(CNC23CC4CC(CC(C4)C2)C3)c1OCc1ccccc1	Env fusion inh 62
CCCNC(=O)Nc1ccc2c(c1)C(=O)N(C)[C@@H]1CC[C@H](CC(=O)NCC3CCCCC3)O[C@@H]1CO2	none
CCN(CC)S(=O)(=O)c1ccc(N2CCCC2)c(NC(=O)Cc2cc(OC)c(OC)c(OC)c2)c1	Env fusion inh 97 (no result: PGC1a acetyl inh)
CCCNC(=O)N1C[C@@H]2[C@H](c3ccccc31)[C@H](CO)N2C(=O)NCCC	none (no result: FN deposit inh, Env fusion inh)
CCOc1ccc(C(=S)N2CCCC2)cc1OC	none (no result: rRNA inh HTS)
CC(C)NC(=O)Nc1ccc2c(c1)CC(=O)N([C@H](C)CO)C[C@H](C)[C@H](CN(C)S(=O)(=O)c1cccs1)O2	Env fusion inh 60[16.7 µM]
O=C(c1ccco1)N1CCN(c2nc(C(F)(F)F)nc3c2nnn3Cc2ccccc2)CC1	Env fusion inh 67 (no result: PGC1a acetyl inh, rRNA inh HTS, DENV2 CPE rescue, PglD DTNB)
C=CCn1c(SCC(=O)NC(N)=O)nnc1-c1cc2c(s1)CCC(CC)C2 (stereo not drawn)	DENV2 CPE rescue 21 (no result: PGC1a acetyl inh, PglD DTNB)
N=c1oc2ccccc2cc1C(=O)NC1CCCCCC1	none (no result: PGC1a acetyl inh, FN deposit inh)
O=C(C[C@H]1C=C[C@@H](NC(=O)Nc2ccccc2F)[C@@H](CO)O1)NCc1ccc(-c2ccccc2)cc1	DENV2 CPE rescue inconclusive, Env fusion inh 84[16.7 µM] (no result: PglD DTNB)
C[C@@H]1CCCCO[C@@H](CN(C)C(=O)CCCN(C)C)[C@H](C)CN([C@H](C)CO)C(=O)c2cc(NC(=O)Cc3ccccc3)ccc2O1	none
COc1ccc(CSc2nnnn2C)cc1F	none (no result: rRNA inh HTS, FN deposit inh, DENV2 CPE rescue, Env fusion inh)
CCC(=O)Nc1ccc2c(c1)C(=O)N(C)[C@@H]1CC[C@@H](CC(=O)NC3Cc4ccccc4C3)O[C@@H]1CO2	DENV2 CPE rescue 30
CC=Cc1ccc2n(c1=O)C[C@H]1[C@H](CO)[C@@H](C(=O)NCC3CCCCC3)N(C(C)=O)[C@@H]21 (mixture of isomers)	none (no result: PGC1a acetyl inh, FN deposit inh, Env fusion inh)
CCNC(=O)[C@H]1[C@H](CO)[C@H]2Cn3c(ccc(-c4ccccc4)c3=O)[C@@H]1N2C(=O)c1ccccn1	none (no result: PGC1a acetyl inh, FN deposit inh, Env fusion inh)
Cc1noc(C)c1NC(=O)N[C@@H]1C=C[C@H](CC(=O)NCc2ccc(Cl)c(Cl)c2)O[C@@H]1CO	none (no result: Env fusion inh, PglD DTNB)
CCCNC(=O)Nc1ccc2c(c1)C(=O)N(C)C[C@@H](OC)[C@@H](C)CN(C(=O)C1CC1)[C@@H](C)CO2	none (no result: Env fusion inh)
C[C@@H]1CN([C@H](C)CO)C(=O)c2cc(NS(=O)(=O)c3ccc(Cl)cc3)ccc2O[C@@H]1CN(C)C(=O)Nc1ccc(F)cc1	none (no result: FN deposit inh, Env fusion inh)
CCN(CC)S(=O)(=O)c1ccc(NC(=O)C2CCCN(C(=O)c3ccc(Cl)cc3)C2)cc1 (stereo not drawn)	rRNA inh HTS -23 (no result: PGC1a acetyl inh, Env fusion inh)
N#C[C@@H]1[C@H](c2ccc(-c3cncnc3)cc2)[C@H](CO)N1C(=O)C1CC1	none
Cc1noc(C)c1NC(=O)N(C)C[C@@H]1Oc2ccc(NC(=O)NC3CCCCC3)cc2C(=O)N([C@H](C)CO)C[C@@H]1C	none (no result: Env fusion inh)
